From article PMC9889102 (European journal of medicinal chemistry, 2022)
pIC50: −log10 of the molar value. Read-outs that look alike come from different tables or passages of the source.

Tests used:
[1] = target: phosphorylated chicken gizzard smooth muscle myosin (Gallus gallus, UniProt P10587); test: Steady-state actin-activated Mg2+ ATPase inhibition, smooth muscle myosin; assay type: biochemical
Method in brief: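 Chicken gizzard smooth muscle myosin was fully phosphorylated (checked by urea gel), never frozen, and used within 2–3 weeks. It was run at 0.2 mg/mL final with 32 μM rabbit F-actin at 30 °C in MOPS pH 7.0, 50 mM NaCl, 0.1 mM EGTA, 5 mM MgCl2, 2 mM ATP, 1 mM DTT. DMSO was 2%, with dilutions from a 25 mM stock. IC50 is the half-maximal drop in steady-state ATPase.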

[2] = ref [25], cited from earlier work
[3] = test system: NM-IIB (cytokinesis in Cos-7 cells); test: Cytokinesis inhibition in Cos-7 cells; assay type: cell-based; details: 24 h, 37 °C
Method in brief: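 Cos-7 cells (4,000/well) were pre-grown 24 h, then exposed 24 h at 37 °C, 5% CO2 to test compound at 40 μM final in 1% DMSO. Controls were 1% DMSO and media (negative), plus para-aminoblebbistatin 20 μM and (−)-blebbistatin 10 μM (positive). Staining was fluorescein diacetate, Hoechst 33342 and propidium iodide for 10 min. N/C is Hoechst nuclei (excluding PI-positive) per FDA-stained cell. Triplicate wells, ≥2 experiments, ≥600 cells/well.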

[4] = 99:1 (v/v) PBS/methanol, room temperature; ref [25]; cited from earlier work
[5] = target: T1, fast rabbit skeletal myosin (Oryctolagus cuniculus, UniProt Q28641); details: previously reported ketimines; favoured isoform; ref [25]; cited from earlier work
T1 sequence (Q28641 whole entry, canonical isoform): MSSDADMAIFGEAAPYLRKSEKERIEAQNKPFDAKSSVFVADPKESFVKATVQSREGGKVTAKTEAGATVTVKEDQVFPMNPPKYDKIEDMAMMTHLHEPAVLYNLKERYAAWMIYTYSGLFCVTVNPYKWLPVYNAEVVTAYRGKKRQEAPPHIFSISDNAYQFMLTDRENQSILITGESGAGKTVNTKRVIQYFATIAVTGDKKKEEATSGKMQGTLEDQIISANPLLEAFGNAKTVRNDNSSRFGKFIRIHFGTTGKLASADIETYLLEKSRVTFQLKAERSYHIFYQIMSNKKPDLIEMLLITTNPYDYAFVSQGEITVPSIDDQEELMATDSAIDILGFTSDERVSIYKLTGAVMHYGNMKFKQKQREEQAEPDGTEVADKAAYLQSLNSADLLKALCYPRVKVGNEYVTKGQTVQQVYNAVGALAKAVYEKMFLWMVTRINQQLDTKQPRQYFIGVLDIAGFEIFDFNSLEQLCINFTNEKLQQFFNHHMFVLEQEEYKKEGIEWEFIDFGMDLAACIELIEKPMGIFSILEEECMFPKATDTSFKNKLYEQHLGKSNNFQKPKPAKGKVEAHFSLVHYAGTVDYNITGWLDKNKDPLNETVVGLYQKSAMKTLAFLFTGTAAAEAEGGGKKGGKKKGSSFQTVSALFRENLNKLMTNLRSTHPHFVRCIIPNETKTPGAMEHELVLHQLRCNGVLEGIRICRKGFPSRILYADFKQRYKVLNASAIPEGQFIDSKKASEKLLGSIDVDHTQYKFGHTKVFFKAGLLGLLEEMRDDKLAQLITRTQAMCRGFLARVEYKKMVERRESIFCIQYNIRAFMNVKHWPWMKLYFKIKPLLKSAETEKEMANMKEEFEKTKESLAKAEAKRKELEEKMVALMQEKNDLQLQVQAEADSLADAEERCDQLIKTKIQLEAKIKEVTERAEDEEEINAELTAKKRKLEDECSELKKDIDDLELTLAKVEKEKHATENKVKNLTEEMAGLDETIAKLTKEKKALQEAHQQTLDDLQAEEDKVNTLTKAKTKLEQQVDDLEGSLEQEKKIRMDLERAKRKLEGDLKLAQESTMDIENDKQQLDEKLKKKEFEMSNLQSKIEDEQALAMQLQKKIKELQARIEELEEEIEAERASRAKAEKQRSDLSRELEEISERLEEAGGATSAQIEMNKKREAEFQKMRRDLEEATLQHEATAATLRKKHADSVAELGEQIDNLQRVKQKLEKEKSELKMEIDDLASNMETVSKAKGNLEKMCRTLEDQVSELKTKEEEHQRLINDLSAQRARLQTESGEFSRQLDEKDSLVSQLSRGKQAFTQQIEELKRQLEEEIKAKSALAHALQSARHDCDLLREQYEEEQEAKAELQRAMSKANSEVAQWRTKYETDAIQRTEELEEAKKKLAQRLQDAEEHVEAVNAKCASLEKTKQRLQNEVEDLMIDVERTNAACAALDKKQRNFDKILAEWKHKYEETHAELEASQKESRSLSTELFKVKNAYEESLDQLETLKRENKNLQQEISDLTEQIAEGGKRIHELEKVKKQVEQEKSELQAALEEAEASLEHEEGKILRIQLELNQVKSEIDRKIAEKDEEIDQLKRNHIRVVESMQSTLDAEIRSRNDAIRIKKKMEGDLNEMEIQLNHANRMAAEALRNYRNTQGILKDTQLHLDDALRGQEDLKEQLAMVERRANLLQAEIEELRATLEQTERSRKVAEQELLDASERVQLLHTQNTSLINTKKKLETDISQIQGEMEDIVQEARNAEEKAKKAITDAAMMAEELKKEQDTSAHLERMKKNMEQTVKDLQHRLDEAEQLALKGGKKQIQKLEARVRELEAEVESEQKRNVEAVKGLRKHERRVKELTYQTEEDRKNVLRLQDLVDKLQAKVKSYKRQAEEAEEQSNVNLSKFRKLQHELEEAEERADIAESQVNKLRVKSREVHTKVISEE
T1 sequence (P02602 whole entry partner, canonical isoform): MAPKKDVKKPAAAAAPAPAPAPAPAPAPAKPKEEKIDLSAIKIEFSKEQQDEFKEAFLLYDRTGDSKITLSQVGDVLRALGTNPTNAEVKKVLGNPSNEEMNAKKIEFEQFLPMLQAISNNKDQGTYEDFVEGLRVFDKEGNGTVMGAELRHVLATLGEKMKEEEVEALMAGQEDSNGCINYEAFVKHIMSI
T1 sequence (P02608 whole entry partner, canonical isoform): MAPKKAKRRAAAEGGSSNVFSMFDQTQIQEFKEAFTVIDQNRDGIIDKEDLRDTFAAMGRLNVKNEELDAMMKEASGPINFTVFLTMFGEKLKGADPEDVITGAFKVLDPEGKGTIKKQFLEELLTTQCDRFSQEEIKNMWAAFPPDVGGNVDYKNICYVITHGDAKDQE

[6] = target: T1, fast rabbit skeletal myosin; test: Steady-state actin-activated Mg2+ ATPase inhibition, skeletal myosin; assay type: biochemical; details: cardiac IC50 (x) / skeletal IC50 (y)
Method in brief: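 Rabbit psoas skeletal myosin (unphosphorylated, 0.1 mg/mL final) with rabbit psoas F-actin (32 μM) at 30 °C, pH 7.0 MOPS buffer (50 mM NaCl, 0.1 mM EGTA, 5 mM MgCl2, 2 mM ATP, 1 mM DTT), 2% DMSO. IC50 taken as half-maximal reduction of steady-state rate. Selectivity is cardiac IC50 (bovine left-ventricle myosin, 0.5 mg/mL) divided by skeletal IC50.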

BEAS-2B, MCF-7 and A549 = details: normal human cell line BEAS-2B and cancer cell lines MCF-7 and A549; ref [41]; cited from earlier work

Chain of phosphorylated chicken gizzard smooth muscle myosin (P10587 2-1979 limits assumed): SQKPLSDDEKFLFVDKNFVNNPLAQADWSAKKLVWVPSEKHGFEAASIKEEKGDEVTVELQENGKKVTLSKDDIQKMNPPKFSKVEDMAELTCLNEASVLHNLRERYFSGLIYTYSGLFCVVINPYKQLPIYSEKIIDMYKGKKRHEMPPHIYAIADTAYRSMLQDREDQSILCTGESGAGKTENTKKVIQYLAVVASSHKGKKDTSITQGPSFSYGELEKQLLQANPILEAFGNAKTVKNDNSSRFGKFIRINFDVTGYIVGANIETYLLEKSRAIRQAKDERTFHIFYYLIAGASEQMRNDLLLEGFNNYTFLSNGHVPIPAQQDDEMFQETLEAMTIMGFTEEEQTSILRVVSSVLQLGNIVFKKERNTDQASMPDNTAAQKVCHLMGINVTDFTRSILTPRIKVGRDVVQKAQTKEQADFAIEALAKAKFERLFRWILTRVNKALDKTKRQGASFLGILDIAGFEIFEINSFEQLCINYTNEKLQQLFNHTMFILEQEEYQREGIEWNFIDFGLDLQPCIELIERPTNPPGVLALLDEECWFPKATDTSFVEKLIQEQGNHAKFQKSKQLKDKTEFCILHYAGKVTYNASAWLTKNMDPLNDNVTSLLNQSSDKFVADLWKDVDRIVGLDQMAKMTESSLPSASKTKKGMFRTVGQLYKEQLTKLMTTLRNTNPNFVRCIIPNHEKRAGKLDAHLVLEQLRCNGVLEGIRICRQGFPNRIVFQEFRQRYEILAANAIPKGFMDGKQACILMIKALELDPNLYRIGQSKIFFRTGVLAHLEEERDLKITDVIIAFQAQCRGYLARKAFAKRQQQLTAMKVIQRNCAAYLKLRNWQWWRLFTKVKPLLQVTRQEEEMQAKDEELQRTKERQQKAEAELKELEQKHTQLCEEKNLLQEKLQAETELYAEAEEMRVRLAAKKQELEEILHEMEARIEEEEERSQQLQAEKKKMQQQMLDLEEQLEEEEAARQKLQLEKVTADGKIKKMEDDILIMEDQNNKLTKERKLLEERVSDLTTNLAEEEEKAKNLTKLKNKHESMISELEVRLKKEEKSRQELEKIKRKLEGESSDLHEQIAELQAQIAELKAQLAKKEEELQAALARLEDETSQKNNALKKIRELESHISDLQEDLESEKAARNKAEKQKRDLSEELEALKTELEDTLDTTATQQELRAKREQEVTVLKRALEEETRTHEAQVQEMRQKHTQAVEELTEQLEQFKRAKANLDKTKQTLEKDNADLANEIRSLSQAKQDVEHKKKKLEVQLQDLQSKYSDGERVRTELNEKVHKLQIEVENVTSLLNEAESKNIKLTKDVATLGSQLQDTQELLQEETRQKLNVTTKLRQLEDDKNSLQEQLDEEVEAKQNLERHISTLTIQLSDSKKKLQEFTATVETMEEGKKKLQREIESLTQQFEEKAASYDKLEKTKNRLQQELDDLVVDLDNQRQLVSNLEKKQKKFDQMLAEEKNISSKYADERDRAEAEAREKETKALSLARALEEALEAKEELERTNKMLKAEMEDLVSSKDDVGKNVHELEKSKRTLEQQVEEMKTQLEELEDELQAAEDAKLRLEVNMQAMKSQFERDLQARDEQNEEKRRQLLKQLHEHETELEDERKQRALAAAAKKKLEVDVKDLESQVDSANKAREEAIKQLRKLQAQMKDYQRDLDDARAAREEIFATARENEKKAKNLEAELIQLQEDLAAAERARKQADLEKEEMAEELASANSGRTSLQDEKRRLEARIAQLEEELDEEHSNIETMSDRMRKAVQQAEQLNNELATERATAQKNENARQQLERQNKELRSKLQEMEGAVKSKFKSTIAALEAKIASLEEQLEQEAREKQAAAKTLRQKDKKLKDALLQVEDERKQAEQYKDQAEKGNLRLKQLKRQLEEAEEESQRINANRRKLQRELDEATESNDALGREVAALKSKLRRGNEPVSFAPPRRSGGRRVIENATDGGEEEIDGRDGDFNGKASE

Compound: COCC/N=C(\C)c1c(O)c2ccccc2oc1=O [Analog 5a, 4-Hydroxy-3-(N-(2-methoxyethyl)ethanimidoyl)-2H-chromen-2-one]
- pIC50 [1]: ≤ 4.00

Compound: C/C(=N\Cc1ccccc1)c1c(O)c2ccccc2oc1=O [Analog 2]
- Kinetic solubility ([2]; pH 7.4 PBS, 2.5% DMSO): 100 µM

Compound: CCCCN(CCC/N=C(\C)c1c(O)c2ccccc2oc1=O)Cc1cccc(OC)c1 [Analog 19, 3-(N-(N’-Butyl-N’−3-methoxybenzyl-3-aminopropyl)ethanimidoyl)-4-hydroxy-2H-chromen-2-one]
- pIC50 [1]: ≤ 4.00

Compound: C/C(=N\CCCOCc1ccc2c(c1)OCO2)c1c(O)c2ccccc2oc1=O [Analog 13c]
- pIC50 [1]: ≤ 4.00
- Inhibition of cytokinesis (nuclei to cell ratio, N/C) ([3]; 40 μM): no cytokinesis inhibition

Compound: COc1cc(/C=C/C(=O)c2c(O)c3ccccc3oc2=O)ccc1O [Analog 20, 4-Hydroxy-3-(3-(4-hydroxy-3-methoxyphenyl)-1-oxo-2-propen-1-yl)-2H-1-Benzopyran-2-one]
- pIC50 [1]: ≤ 4.00

Compound: CCOCC/N=C(\C)c1c(O)c2ccccc2oc1=O [Analog 5b, 3-(N-(2-Ethoxyethyl)ethanimidoyl)-4-hydroxy-2H-chromen-2-one]
- pIC50 [1]: ≤ 4.00

Compound: CCOCCC/N=C(\C)c1c(O)c2ccccc2oc1=O [Analog 5d, 3-(N-(3-Ethoxypropyl)ethanimidoyl)-4-hydroxy-2H-chromen-2-one]
- pIC50 [1]: ≤ 4.00

Compound: C/C(=N\Cc1ccncc1)c1c(O)c2ccccc2oc1=O [JB031]
- half-life for hydrolysis [4]: 84 ± 12 h

Compound: Cc1ccc2c(c1)C(=O)[C@]1(O)CCN(c3ccc(N)cc3)C1=N2 [para-aminoblebbistatin, reference compound]
- Inhibition of cytokinesis (nuclei to cell ratio, N/C) ([3]; positive control, 20 μM): inhibited cytokinesis

Compound: C/C(=N\Cc1ccc(C)cc1)c1c(O)c2ccccc2oc1=O [JB060]
- Selectivity (cardiac vs. skeletal myosin inhibition) [5]: skeletal-selective

Compound: COc1cccc(C/N=C(\C)c2c(O)c3ccccc3oc2=O)c1 [Analog 6a, 4-Hydroxy-3-(N-(3-methoxybenzyl)ethanimidoyl)-2H-chromen-2-one]
- pIC50 [1]: ≤ 4.00

Compound: C/C(=N\Cc1cccc(C)c1)c1c(O)c2ccccc2oc1=O [JB069]
- Selectivity (cardiac vs. skeletal myosin inhibition) [5]: cardiac-selective

Compound: 3-(N-butylethanimidoyl)-4-hydroxy-2H-chromen-2-one [BHC, reference compound]
- Kinetic solubility ([2]; nephelometry in PBS (pH 7.4) containing 2.5% DMSO): 607 ± 2 μm

Compound: COc1ccc(COCCC/N=C(\C)c2c(O)c3ccccc3oc2=O)cc1 [Analog 13b]
- Selectivity x/y [6]: ≥ 2.0
- pIC50 [1]: ≤ 4.00

Compound: Cc1ccc2c(c1)C(=O)[C@]1(O)CCN(c3ccccc3)C1=N2 [Blebbistatin, blebbistatin, reference compound]
- Inhibition of cytokinesis (nuclei to cell ratio, N/C) ([3]; positive control, 10 μM): inhibited cytokinesis

Compound: COCCC/N=C(\C)c1c(O)c2ccccc2oc1=O [Analog 5c, 4-Hydroxy-3-(N-(3-methoxypropyl)ethanimidoyl)-2H-chromen-2-one]
- pIC50 [1]: ≤ 4.00

Compound: COc1ccc(C/N=C(\C)c2c(O)c3ccccc3oc2=O)cc1 [Analog 6b, 4-Hydroxy-3-(N-(4-methoxybenzyl)ethanimidoyl)-2H-chromen-2-one]
- pIC50 [1]: ≤ 4.00
- Cytotoxicity (BEAS-2B, MCF-7 and A549): low μM range
- Inhibition of cytokinesis (nuclei to cell ratio, N/C) ([3]; 40 μM): did not inhibit cytokinesis

Compound: CCOCCC/N=C/c1c(O)c2ccccc2oc1=O [Analog 8a, 3-(N-(3-Ethoxypropyl)methanimidoyl)-4-hydroxy-2H-chromen-2-one]
- pIC50 [1]: ≤ 4.00
